Published values collected from several papers.
Sialidase-4: Sialidase-4 (Homo sapiens, UniProt Q8WWR8)
ache: Acetylcholinesterase (ache, Electrophorus electricus, UniProt O42275)
ALOX15: Polyunsaturated fatty acid lipoxygenase ALOX15 (ALOX15, Homo sapiens, UniProt P16050)

`CC(C)Cc1cn([C@H]2[C@H]([C@H](O)[C@H](O)CO)OC(C(=O)O)=C[C@@H]2O)nn1` has an IC50 of over 500 µM (Sialidase-4; enzyme activity; inhibitor).
The IC50 of `CCN(C)C(=O)Oc1ccc(/C=C/C(=O)NC2CCN(Cc3ccccc3)CC2)cc1OC` is reported as 3.9 µM (ache; enzyme activity; inhibitor; Ellman).
`COc1ccc(-c2nnc(-c3ccc(OCc4cn(Cc5ccc(Br)cc5)nn4)cc3)o2)cc1` has an IC50 of over 100 µM (ache; enzyme activity; inhibitor; Ellman).
`CCN(C)C(=O)Oc1ccc(CCC(=O)N(CC)Cc2ccccc2)cc1OC` has an IC50 of 13.8 µM (ache; enzyme activity; inhibitor; Ellman).
For `Cc1cn([C@H]2[C@H]([C@H](O)[C@H](O)CO)OC(C(=O)O)=C[C@@H]2O)nn1`, the IC50 was 26 µM (Sialidase-4; enzyme activity; inhibitor).
For `COc1cc(/C=C/C(=O)NC2CCN(Cc3ccccc3)CC2)ccc1OC(=O)N1CCCC1`, the IC50 was 3.1 µM (ache; enzyme activity; inhibitor; Ellman).
`O=[N+]([O-])c1ccc(-c2nnc(-c3ccc(OCc4cn(Cc5ccc(F)cc5)nn4)cc3)o2)cc1` has an IC50 of over 100 µM (ache; enzyme activity; inhibitor; Ellman).
`O=C(N1CCC2(CC1)C[C@H](CN1CCCCS1(=O)=O)CCO2)C1(c2ccccc2)CCCC1` has an IC50 of over 50 µM (ATP-dependent RNA helicase DDX3X (DDX3X, Homo sapiens, UniProt O00571); ATPase activity; inhibitor).
With `CCOC(=O)c1ccccc1-c1c2ccc(=O)cc-2oc2cc(OCCCNC(=O)C(OC(=O)c3ccccc3)C3CC3)ccc12` (stereo not drawn) the IC50 was 43.7 µM (ALOX15; enzyme activity; inhibitor; absorbance).
The IC50 of `CCCCCCCCCC(=O)N[C@@H](CCCN=C(N)N)C(=O)N[C@H](C(=O)N[C@@H](CCCCN)C(=O)N[C@@H](CCCN=C(N)N)C(=O)CCl)C(C)C` is reported as 0.00296 µM (Furin (FURIN, Homo sapiens, UniProt P09958); enzyme activity; inhibitor).
With `CCOC(=O)c1ccccc1-c1c2ccc(=O)cc-2oc2cc(OCCCNc3c(-c4ccc(Cl)cc4)nc4ccccn34)ccc12` the IC50 was 78.7 µM (ALOX15; enzyme activity; inhibitor; absorbance).
For `CC(C(=O)O)n1nc(Cn2cc3cc(OCCF)c(Cl)cc3n2)c2ccccc2c1=O` (racemic), the IC50 was over 1 µM (Sphingosine 1-phosphate receptor 1 (S1PR1, Homo sapiens, UniProt P21453); ligand displacement; radioligand; cell membranes).
The IC50 of `O=C(O)C1=C[C@H](O)[C@@H](NCc2ccc(-c3ccccc3)cc2)[C@H]([C@H](O)[C@H](O)CO)O1` is reported as 260 µM (Sialidase-4; enzyme activity; inhibitor).
The IC50 of `c1ccc(Cn2cc(COc3ccc(-c4nnc(-c5ccccc5)o4)cc3)nn2)cc1` is reported as over 100 µM (ache; enzyme activity; inhibitor; Ellman).
The IC50 of `CC(C)CCC(=O)N[C@H]1[C@H]([C@H](O)[C@H](O)CO)OC(C(=O)O)=C[C@@H]1O` is reported as 270 µM (Sialidase-4; enzyme activity; inhibitor).
With `CC(C)(C)OC(=O)NC1CCCN(C(=O)/C=C/c2ccc([N+](=O)[O-])cc2)C1` (stereo not drawn) the IC50 was over 50 µM (ache; enzyme activity; inhibitor; Ellman).
`CC(C)(C)c1cn([C@H]2[C@H]([C@H](O)[C@H](O)CO)OC(C(=O)O)=C[C@@H]2O)nn1` gave an IC50 of 80 µM (Sialidase-4; enzyme activity; inhibitor).
`CCOC(=O)c1ccccc1-c1c2ccc(=O)cc-2oc2cc(OCCCNc3c(C4CCCCCC4)nc4ccccn34)ccc12` has an IC50 of over 100 µM (ALOX15; enzyme activity; inhibitor; absorbance).
